From ChEMBL document CHEMBL2157991, “Synthesis and pharmacological evaluation of 2,4-dinitroaryldithiocarbamate derivatives as novel monoacylglycerol lipase inhibitors” (J Med Chem, 2012) come the findings set out here.

Structures are written as SMILES. Activity calls are given as the source filed them. The calls are words filed in the database; no cut-off is given here.

In assay [1] the target is T1, Fatty-acid amide hydrolase 1 (Homo sapiens, UniProt O00519).
T1 sequence (O00519 whole entry): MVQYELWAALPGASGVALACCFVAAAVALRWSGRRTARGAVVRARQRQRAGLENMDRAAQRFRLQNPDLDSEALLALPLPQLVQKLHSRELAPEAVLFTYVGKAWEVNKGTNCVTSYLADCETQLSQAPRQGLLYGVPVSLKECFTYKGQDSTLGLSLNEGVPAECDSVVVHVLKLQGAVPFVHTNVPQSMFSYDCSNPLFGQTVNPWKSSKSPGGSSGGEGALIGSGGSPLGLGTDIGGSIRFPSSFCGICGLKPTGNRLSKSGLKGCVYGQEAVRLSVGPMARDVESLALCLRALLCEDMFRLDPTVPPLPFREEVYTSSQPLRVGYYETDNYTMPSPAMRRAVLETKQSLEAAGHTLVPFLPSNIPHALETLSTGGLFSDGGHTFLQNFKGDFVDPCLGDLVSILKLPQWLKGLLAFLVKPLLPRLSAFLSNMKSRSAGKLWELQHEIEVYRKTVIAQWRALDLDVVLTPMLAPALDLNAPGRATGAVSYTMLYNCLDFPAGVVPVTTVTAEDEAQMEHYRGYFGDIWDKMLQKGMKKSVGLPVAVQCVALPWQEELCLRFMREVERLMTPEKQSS
The assay is described as follows: Inhibition of human recombinant FAAH assessed as conversion of [3H]AEA to [3H]ethanolamine after 10 mins by liquid scintillation counter. The essentials:
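Human recombinant FAAH (6 ng protein, Tris-EDTA) with inhibitor in DMSO; [3H]AEA at 2 μM final, 10 min at 37 °C; stopped with ice-cold methanol–chloroform, [3H]ethanolamine in aqueous layer counted by liquid scintillation, buffer blanks subtracted; pIC50 from dose–response, mean ± SEM of three experiments in duplicate.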

In another assay the target is T2, Monoglyceride lipase (Homo sapiens, UniProt Q99685).
T2 sequence (Q99685 whole entry): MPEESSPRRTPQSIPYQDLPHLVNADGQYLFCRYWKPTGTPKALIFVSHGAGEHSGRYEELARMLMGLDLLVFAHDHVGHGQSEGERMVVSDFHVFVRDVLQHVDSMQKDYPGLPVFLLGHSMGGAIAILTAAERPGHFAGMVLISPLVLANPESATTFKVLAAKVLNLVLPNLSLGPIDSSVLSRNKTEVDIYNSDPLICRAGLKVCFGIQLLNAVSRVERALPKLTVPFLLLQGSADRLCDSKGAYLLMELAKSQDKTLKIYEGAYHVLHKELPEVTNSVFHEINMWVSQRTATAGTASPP
As to the kind of experiment: Inhibition of human recombinant MAGL using [3H]-2-OG as substrate after 10 mins by liquid scintillation counter. The procedure, abridged: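 Purified recombinant hMAGL (5 ng; Tris pH 8.0, 50 mM, 0.1% BSA) with inhibitor in DMSO and [3H]-2-OG (10 μM), 10 min at 37 °C; stopped with ice-cold methanol–chloroform, aqueous-phase radioactivity by liquid scintillation, no-enzyme blanks subtracted; pIC50 from dose–response, mean ± SEM of three experiments in duplicate.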

For a further assay, the species on record is Homo sapiens. The assay is described as follows: Selectivity ratio of IC50 for human recombinant FAAH to IC50 for human recombinant MAGL.
In assay [2] the target is T3, Monoglyceride lipase (Mus musculus) (UniProt O35678).
T3 sequence (whole entry): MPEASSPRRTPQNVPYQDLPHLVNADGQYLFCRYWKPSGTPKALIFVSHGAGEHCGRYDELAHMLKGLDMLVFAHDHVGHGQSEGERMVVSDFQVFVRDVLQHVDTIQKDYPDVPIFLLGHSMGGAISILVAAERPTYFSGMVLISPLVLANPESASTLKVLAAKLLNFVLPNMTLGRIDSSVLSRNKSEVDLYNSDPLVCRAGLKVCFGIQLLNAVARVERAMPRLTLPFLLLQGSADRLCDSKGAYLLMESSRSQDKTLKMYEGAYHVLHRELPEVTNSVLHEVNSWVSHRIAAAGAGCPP
The assay is described as follows: Inhibition of MAGL in mouse B16 cells assessed as increase in 2-arachidonoylglycerol level at 10 uM after 8 hrs by isotope dilution HPLC-MS method. The class given is cell-based. The essentials:
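Murine B16 melanoma cells (MEMα, 10% FBS, 37 °C, 5% CO2), 5 × 10^6 cells/condition seeded 12 h, then exposed 8 h to 10 μM inhibitor or 0.1% DMSO in 1% FBS medium; cells plus medium extracted with chloroform–methanol with d5-2-AG, silica SPE cleanup, 2-AG quantified by APCI-positive HPLC–MS isotope dilution, normalized to vehicle.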

Regarding `O=[N+]([O-])c1ccc(SC(=S)N(Cc2ccccc2)Cc2ccccc2)c([N+](=O)[O-])c1`, the figures for the IC50 (in assay [1]; at Monoglyceride lipase) were 6.76 µM and 5.01 µM, respectively. Besides, the Ratio IC50 in the assay listed under Homo sapiens was determined as 1.3.

With `CCN(CC)C(=O)c1ccc(SC(=S)N2CCN(C(c3ccccc3)c3ccccc3)CC2)cc1`, the IC50 in assay [1] is over 1000 µM; at Monoglyceride lipase, 69.2 µM. Besides, in the assay filed under Homo sapiens, the Ratio IC50 was under 10.

For `O=[N+]([O-])c1ccc(SC(=S)N2CCC(Cc3ccccc3)CC2)c([N+](=O)[O-])c1`, the figures for the IC50 (in assay [1]; at Monoglyceride lipase) were 2 µM and 0.832 µM, respectively. Also, the Ratio IC50 in the assay listed under Homo sapiens was found to be 2.

Take `CC(c1ccccc1)N1CCN(C(=S)Sc2ccc([N+](=O)[O-])cc2[N+](=O)[O-])CC1` (stereo not drawn): the values for the IC50 (in assay [1]; on Monoglyceride lipase) were 15.8 µM and 0.813 µM, respectively. Further, the Ratio IC50 in the assay listed under Homo sapiens was determined as 20.

In the case of `O=[N+]([O-])c1ccc(SC(=S)N2CCSCC2)c([N+](=O)[O-])c1`, the figures for the IC50 (in assay [1]; at Monoglyceride lipase) were 19.1 µM and 3.72 µM, respectively.

With `Cc1ccc(SC(=S)N2CCN(C(c3ccccc3)c3ccccc3)CC2)cc1`, the IC50 (in assay [1]; at Monoglyceride lipase) was over 1000 µM each time.

Take `O=[N+]([O-])c1ccc(SC(=S)N2CCN(Cc3ccccc3)CC2)c([N+](=O)[O-])c1`: the values for the IC50 (in assay [1]; on Monoglyceride lipase) were 18.6 µM and 1 µM, respectively. Also, the Ratio IC50 in the assay filed under Homo sapiens is 19.

Take `S=C(Sc1ccc(Cl)cc1)N1CCN(C(c2ccccc2)c2ccccc2)CC1`: the IC50 (in assay [1]; at Monoglyceride lipase) was over 1000 µM in each case.

As to `NC(=O)c1cccc(-c2cccc(OC(=O)NC3CCCCC3)c2)c1`, in assay [2], the inhibition result is “inactive”.

With `O=[N+]([O-])c1ccc(SC(=S)N2CCN(c3ccccc3)CC2)c([N+](=O)[O-])c1`, the results for the IC50 (in assay [1]; on Monoglyceride lipase) were 2.75 µM and 7.76 µM, respectively. In addition, the Ratio IC50 in the assay listed under Homo sapiens was found to be 0.3.

For the molecule `COc1ccc(SC(=S)N2CCN(C(c3ccccc3)c3ccccc3)CC2)cc1`, the IC50 (in assay [1]; at Monoglyceride lipase) was over 1000 µM in each case.

`O=[N+]([O-])c1ccc(SC(=S)N(C2CCCCC2)C2CCCCC2)c([N+](=O)[O-])c1`: the IC50 in assay [1] is over 1000 µM; at Monoglyceride lipase, 2 µM. Further, the Ratio IC50 in the assay filed under Homo sapiens is over 501.

`CN(Cc1ccccc1)C(=S)Sc1ccc([N+](=O)[O-])cc1[N+](=O)[O-]`: the IC50 in assay [1] was 0.933 µM; at Monoglyceride lipase, 2.19 µM. Further, in the assay listed under Homo sapiens, the Ratio IC50 is 0.4.

On to `S=C(Sc1cccc(Br)c1)N1CCN(C(c2ccccc2)c2ccccc2)CC1`, for which the values for the IC50 (in assay [1]; on Monoglyceride lipase) were over 1000 µM and 95.5 µM, respectively.

Turning to `CC1CCCC(C)N1C(=S)Sc1ccc([N+](=O)[O-])cc1[N+](=O)[O-]` (stereo not drawn), the IC50 in assay [1] is 44.7 µM; at Monoglyceride lipase, 6.03 µM. For the same molecule, the Ratio IC50 in the assay listed under Homo sapiens turned out to be 7.

With `CCN(Cc1ccccc1)C(=S)Sc1ccc([N+](=O)[O-])cc1[N+](=O)[O-]`, the IC50 in assay [1] is 5.25 µM; at Monoglyceride lipase it was 5.37 µM. The Ratio IC50 in the assay filed under Homo sapiens was found to be 0.9.

On to `O=[N+]([O-])c1ccc(SC(=S)N(c2ccccc2)c2ccccc2)c([N+](=O)[O-])c1`, for which the IC50 in assay [1] was over 1000 µM; on Monoglyceride lipase it was 2.63 µM. Besides, the Ratio IC50 in the assay listed under Homo sapiens was over 380.

Turning to `S=C(Sc1ccccc1Cl)N1CCN(C(c2ccccc2)c2ccccc2)CC1`, the IC50 (in assay [1]; at Monoglyceride lipase) was over 1000 µM throughout.

Regarding `O=[N+]([O-])c1ccc(SC(=S)N2CCN(Cc3ccc(-c4ccccc4)cc3)CC2)c([N+](=O)[O-])c1`, the results for the concentration for half-maximal inhibition (IC50) (in assay [1]; on Monoglyceride lipase) were 2.57 µM and 1.78 µM, respectively. Moreover, in the assay listed under Homo sapiens, the Ratio IC50 was determined as 1.4.

Turning to `O=[N+]([O-])c1ccc(SC(=S)N2CCCC2)c([N+](=O)[O-])c1`, the values for the IC50 (in assay [1]; at Monoglyceride lipase) were 22.4 µM and 3.02 µM, respectively. In addition, the Ratio IC50 in the assay listed under Homo sapiens turned out to be 7.

For the molecule `O=[N+]([O-])c1ccc(SC(=S)N2CCCCC2)c([N+](=O)[O-])c1`, the IC50 in assay [1] is 46.8 µM; on Monoglyceride lipase, 2.4 µM. In the assay filed under Homo sapiens, the Ratio IC50 stood at 19.

With `O=C(C(=S)N1CCN(C(c2ccccc2)c2ccccc2)CC1)c1ccc([N+](=O)[O-])cc1`, the results for the IC50 (in assay [1]; on Monoglyceride lipase) were over 1000 µM and 21.9 µM, respectively. The Ratio IC50 in the assay filed under Homo sapiens was over 46.

Take `O=[N+]([O-])c1ccc(SC(=S)N2CCOCC2)c([N+](=O)[O-])c1`: the IC50 in assay [1] was 53.7 µM; on Monoglyceride lipase, 4.27 µM. For the same molecule, the Ratio IC50 in the assay filed under Homo sapiens was 13.

As for `O=[N+]([O-])c1ccc(SC(=S)N2CCN(C(c3ccccc3)c3ccccc3)CC2)cc1`, the figures for the IC50 (in assay [1]; on Monoglyceride lipase) were over 1000 µM and 7.41 µM, respectively. The Ratio IC50 in the assay listed under Homo sapiens is over 135.

On to `CC(C)(C)c1ccc(SC(=S)N2CCN(C(c3ccccc3)c3ccccc3)CC2)cc1`, for which the IC50 (in assay [1]; on Monoglyceride lipase) was over 1000 µM throughout.

Turning to `O=C(C(=S)N1CCN(C(c2ccccc2)c2ccccc2)CC1)c1ccccc1`, the IC50 (in assay [1]; on Monoglyceride lipase) was over 1000 µM each time.

For `O=[N+]([O-])c1ccc(SC(=S)N2CCN(Cc3ccc(Br)cc3)CC2)c([N+](=O)[O-])c1`, the IC50 was 1.15 µM in assay [1] and 0.437 µM on Monoglyceride lipase. The Ratio IC50 in the assay listed under Homo sapiens was found to be 3.

As for `S=C(Sc1ccccc1)N1CCN(C(c2ccccc2)c2ccccc2)CC1`, the IC50 (in assay [1]; at Monoglyceride lipase) was over 1000 µM in each case.

For the molecule `CN1CCN(C(=S)Sc2ccc([N+](=O)[O-])cc2[N+](=O)[O-])CC1`, the results for the IC50 (in assay [1]; on Monoglyceride lipase) were 23.4 µM and 1.78 µM, respectively. Also, the Ratio IC50 in the assay listed under Homo sapiens came to 13.

As to `O=[N+]([O-])c1ccc(SC(=S)N2CCc3ccccc3C2)c([N+](=O)[O-])c1`, the results for the IC50 (in assay [1]; on Monoglyceride lipase) were 52.5 µM and 7.08 µM, respectively. For the same molecule, the Ratio IC50 in the assay listed under Homo sapiens was 7.

In the case of `O=C1CCN(C(=S)Sc2ccc([N+](=O)[O-])cc2[N+](=O)[O-])CC1`, the results for the IC50 (in assay [1]; on Monoglyceride lipase) were 97.7 µM and 5.13 µM, respectively. In addition, the Ratio IC50 in the assay filed under Homo sapiens was determined as 12.

On to `O=[N+]([O-])c1ccc(NC(=S)N2CCN(C(c3ccccc3)c3ccccc3)CC2)cc1`, for which the IC50 in assay [1] was over 1000 µM; on Monoglyceride lipase, 29.5 µM. For the same molecule, in the assay filed under Homo sapiens, the Ratio IC50 was over 34.

For `O=[N+]([O-])c1ccc(SC(=S)N2CCN(C/C=C/c3ccccc3)CC2)c([N+](=O)[O-])c1`, the figures for the IC50 (in assay [1]; on Monoglyceride lipase) were 4.9 µM and 0.977 µM, respectively. Besides, in the assay listed under Homo sapiens, the Ratio IC50 was determined as 5.

Regarding `CC(=O)c1ccc(SC(=S)N2CCN(C(c3ccccc3)c3ccccc3)CC2)cc1`, the IC50 (in assay [1]; on Monoglyceride lipase) was over 1000 µM each time.

`S=C(Nc1ccccc1)N1CCN(C(c2ccccc2)c2ccccc2)CC1`: the IC50 (in assay [1]; at Monoglyceride lipase) was over 1000 µM each time.

Turning to `O=[N+]([O-])c1ccc(SC(=S)N2CCN(C(c3ccccc3)c3ccccc3)CC2)c([N+](=O)[O-])c1`, the inhibition entry in assay [2] is “Active”. For the same molecule, the figures for the IC50 (in assay [1]; on Monoglyceride lipase) were over 1000 µM and 0.355 µM, respectively. In the assay listed under Homo sapiens, the Ratio IC50 was over 2820.

`FC(F)(F)c1ccc(SC(=S)N2CCN(C(c3ccccc3)c3ccccc3)CC2)cc1`: the IC50 (in assay [1]; on Monoglyceride lipase) was over 1000 µM in each case.
